From ChEMBL document CHEMBL1129078, “3-(2-Benzofuranyl)quinuclidin-2-ene derivatives: novel muscarinic antagonists” (J Med Chem, 1996)

What was measured:
[1] = target: Muscarinic acetylcholine receptor; assay: Receptor binding affinity against Muscarinic acetylcholine receptor from guinea pig heart was determined using [3H]- QNB as radioligand; format: protein assay, Cavia porcellus
Outline: (§1)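 Guinea pig hearts dissected in Krebs-Henseleit pH 7.4 with 1 mM PMSF, Polytron-homogenized in ice-cold 50 mM phosphate/PMSF buffer pH 7.4, ≤0.3 mg/mL protein. Competition against 2 nM (−)-[3H]QNB, triplicates at 25 °C for 80 min, 10 µM atropine nonspecific. Centrifugation, scintillation counting of pellets. Graphical IC50 to Ki by the Jacobs method; means ± SEM, 2–3 experiments.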

[2] = target: Muscarinic acetylcholine receptor; assay: Receptor binding affinity against Muscarinic acetylcholine receptor from guinea pig urinary bladder was determined using [3H]- QNB as radioligand; format: protein assay, Cavia porcellus
Outline: (§2)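 Guinea pig urinary bladder dissected in PMSF-containing Krebs-Henseleit pH 7.4 and Polytron-homogenized in ice-cold 50 mM phosphate buffer pH 7.4 with 1 mM PMSF (≤0.3 mg/mL protein). Competition against 2 nM (−)-[3H]QNB; triplicates at 25 °C for 60 min; 10 µM atropine defines nonspecific binding. Pellets from centrifugation were scintillation counted. IC50 taken graphically, Ki by the Jacobs method; means ± SEM, 2–3 experiments.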

[3] = target: Muscarinic acetylcholine receptor; assay: Receptor binding affinity against Muscarinic acetylcholine receptor from guinea pig cerebral cortex was determined using [3H]- QNB as radioligand; format: tissue-based, Cavia porcellus
Outline: (§3)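 Guinea pig cerebral cortex homogenized (Potter-Elvehjem) in ice-cold 50 mM Na/K phosphate buffer pH 7.4 with 1 mM PMSF, ≤0.3 mg/mL protein. Competition with (−)-[3H]QNB (2 nM final), triplicates incubated at 25 °C for 80 min, nonspecific binding with 10 µM atropine. Ended by centrifugation; pellets counted by scintillation. IC50 read graphically, converted to Ki by the Jacobs method; means ± SEM of 2–3 experiments.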

[4] = target: Muscarinic acetylcholine receptor; assay: Receptor binding affinity against Muscarinic acetylcholine receptor from guinea pig parotid gland was determined using [3H]- QNB as radioligand; format: protein assay, Cavia porcellus
Outline: (§4)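 Guinea pig parotid glands dissected in Krebs-Henseleit pH 7.4 with 1 mM PMSF, Polytron-homogenized in ice-cold 50 mM phosphate/PMSF pH 7.4, ≤0.3 mg/mL protein. Displacement of 2 nM (−)-[3H]QNB, triplicates at 25 °C for 210 min, 10 µM atropine for nonspecific binding. Centrifugation, then pellet scintillation counting. Ki from graphical IC50 via the Jacobs correction; means ± SEM of 2–3 experiments.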

[5] = target: Muscarinic acetylcholine receptor; assay: Receptor binding affinity (Ki) for Muscarinic acetylcholine receptor (urinary bladder) was determined by competition radioligand -[3H]- QNB binding assay; format: protein assay, Cavia porcellus; outline: as §2
[6] = target: Muscarinic acetylcholine receptor; assay: Receptor binding affinity (Ki) for Muscarinic acetylcholine receptor (parotid glands) was determined by competition radioligand -[3H]- QNB binding assay; format: protein assay, Cavia porcellus
Outline: as §4, with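 “counting.” for “counting. Ki from graphical IC50 via the Jacobs correction; means ± SEM of 2–3 experiments.”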

[7] = target: Muscarinic acetylcholine receptor; assay: Receptor binding affinity (Ki) for Muscarinic acetylcholine receptor (heart)was determined by competition radioligand -[3H]- QNB binding assay; format: protein assay, Cavia porcellus; outline: as §1
[8] = target: Muscarinic acetylcholine receptor; assay: Receptor binding affinity (Ki) against Muscarinic acetylcholine receptor (cerebral cortex) was determined by competition radioligand -[3H]- QNB binding assay; format: tissue-based, Cavia porcellus
Outline: as §3, with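 “scintillation.” for “scintillation. IC50 read graphically, converted to Ki by the Jacobs method; means ± SEM of 2–3 experiments.”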

Cavia porcellus = species: Cavia porcellus; assay: Antimuscarinic potency using isolated guinea pig urinary bladder; format: functional
Outline: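 Male guinea pigs (~300 g) killed and exsanguinated; urinary bladder smooth muscle strips mounted in 37 °C Krebs-Henseleit baths (pH 7.4, carbogen), ~5 mN resting tension, isometric tension recorded. A control cumulative carbachol curve was run, then washout, ≥15 min rest, and 60 min with a fixed antagonist concentration before a second curve. Dose ratio from graphical EC50s; KB = [A]/(r − 1).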

Row | SMILES | Ki [1] [nM] | Ki [2] [nM] | Ki [3] [nM] | Ki [4] [nM] | Ki [5] [nM] | Ki [6] [nM] | Ki [7] [nM] | Ki [8] [nM] | Kb (Cavia porcellus) [nM]
1 | Brc1cccc2cc(C3=CN4CCC3CC4)oc12 |  |  |  |  | 97 | 216 | 44 | 15 | 123
2 | C1=C(c2cc3cc(-c4ccccc4)ccc3o2)C2CCN1CC2 |  |  |  |  | 332 | 410 | 376 | 289 | 
3 | Brc1c(C2=CN3CCC2CC3)oc2ccccc12 |  |  |  |  | 116 | 161 | 106 | 40 | 
4 | C1=C(c2cc3cccc(-c4ccccc4)c3o2)C2CCN1CC2 |  |  |  |  | 330 | 410 | 260 | 135 | 
5 | Cc1c(C2=CN3CCC2CC3)oc2ccccc12 |  |  |  |  |  | 204 | 77.8 | 25.3 | 
6 | Nc1ccc2oc(C3=CN4CCC3CC4)cc2c1 | 837 |  | 212 | 683 |  |  |  |  | 
7 | C1=C(c2cc3ncccc3o2)C2CCN1CC2 | 61 | 83 | 21 | 110 |  |  |  |  | 
8 | Fc1ccc2oc(C3=CN4CCC3CC4)cc2c1 | 34 | 37 | 6.3 | 30 |  |  |  |  | 
9 | OCc1cccc2cc(C3=CN4CCC3CC4)oc12 | 1360 | 2000 | 330 | 1024 |  |  |  |  | 
10 | Cc1ccc2oc(C3=CN4CCC3CC4)cc2c1 |  |  |  |  | 364 | 295 | 238 | 116 | 
11 | OCc1ccc2oc(C3=CN4CCC3CC4)cc2c1 | 1840 | 2900 | 1400 | 10700 |  |  |  |  | 13400
12 | N#Cc1ccc2oc(C3=CN4CCC3CC4)cc2c1 |  |  |  |  |  | 236 | 160 | 60 | 
13 | O=[N+]([O-])c1ccc2oc(C3=CN4CCC3CC4)cc2c1 | 460 |  | 139 | 515 |  |  |  |  | 
14 | C1=C(c2oc3ccccc3c2-c2ccccc2)C2CCN1CC2 |  |  |  |  | 107 | 56 | 72 | 20 | 148

Second part, led by results:

Row | Ki [1] [nM] | Ki [2] [nM] | Ki [3] [nM] | Ki [4] [nM] | Ki [5] [nM] | Ki [6] [nM] | Ki [7] [nM] | Ki [8] [nM] | SMILES | Kb (Cavia porcellus) [nM]
15 | 462 | 802 | 197 | 970 |  |  |  |  | OCc1cc(I)c2oc(C3=CN4CCC3CC4)cc2c1 | 
16 |  |  |  |  | 1700 | 3023 | 1612 | 648 | O=Cc1cccc2cc(C3=CN4CCC3CC4)oc12 | 
17 |  |  |  |  | 1300 | 1571 | 920 | 364 | O=Cc1ccc2oc(C3=CN4CCC3CC4)cc2c1 | 
18 | 1100 | 2460 | 480 | 2700 |  |  |  |  | OCc1cc(I)cc2cc(C3=CN4CCC3CC4)oc12 | 
19 | 1900 | 1600 | > 150 | > 1000 |  |  |  |  | O=[N+]([O-])c1cc(I)c2oc(C3=CN4CCC3CC4)cc2c1 | 
20 |  |  |  |  | 1000 | 1300 | 517 | 221 | O=Cc1cc(I)c2oc(C3=CN4CCC3CC4)cc2c1 | 
21 |  |  | 440 |  |  |  |  |  | N#Cc1cc(I)c2oc(C3=CN4CCC3CC4)cc2c1 | 
22 |  |  |  |  | 3900 | 7600 | 2040 | 1170 | COc1cc(C=O)cc2cc(C3=CN4CCC3CC4)oc12 | 
23 |  |  |  |  |  | 76 | 76 | 25 | Cc1cccc2cc(C3=CN4CCC3CC4)oc12 | 
24 |  |  |  |  | 600 | 2300 | 314 | 358 | O=Cc1cc(I)cc2cc(C3=CN4CCC3CC4)oc12 | 
25 |  |  |  |  | 156 | 109 | 86 | 39 | Brc1ccc2oc(C3=CN4CCC3CC4)cc2c1 | 178
26 | 5400 | 9400 | 3665 | 20000 |  |  |  |  | COc1cc(CO)cc2cc(C3=CN4CCC3CC4)oc12 | 10000
